Only some compounds are listed: those with a hit (about 5.8% of all), similar ones and a draw of the others.
IDH1 R132H inh – inhibitors of IDH1 R132H reductase, primary screen, biochemical, plate reader, single point | 0.18% of 70,000 active | inhibition, % at 10 µM | diaphorase/resazurin fluorescence, 60 min; in the data active = inhibition above about 34%; inconclusive = no clear call, values can overlap the other calls; inactive = below about 11%
T cruzi growth-1 – T. cruzi intracellular proliferation inhibitors, primary screen, cell-based, beta-gal Tulahuen parasites, NIH3T3 host, luminescence; T. cruzi beta-gal in NIH3T3, GalScreen luminescence, 90 h; inhibition, % at 8.34 µM; 5.9% of 77,000 active;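 active = mean inhibition above about 93%, with at least 55% of replicates each passing it, limit read from the data, passing the limit was not always enough; inconclusive = only one of those two conditions holds; inactive = neither condition holds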
KDM4C inh – inhibitors of GASC-1 (KDM4C) histone demethylase, primary screen, biochemical, single concentration HTS; AID 720574, 2013; inhibition, % at 12.5 µM; GST-KDM4C 2-372, H3K9me3 peptide, LANCE TR-FRET; 0.15% of 96,000 active;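 active = mean replicate inhibition above about 25%, with at least 55% of replicates also reaching it, limit read from the data, passing the limit was not always enough; inconclusive = only one of those two conditions met; inactive = neither condition met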
Target sequence (Q9H3R0 2-372 limits assumed): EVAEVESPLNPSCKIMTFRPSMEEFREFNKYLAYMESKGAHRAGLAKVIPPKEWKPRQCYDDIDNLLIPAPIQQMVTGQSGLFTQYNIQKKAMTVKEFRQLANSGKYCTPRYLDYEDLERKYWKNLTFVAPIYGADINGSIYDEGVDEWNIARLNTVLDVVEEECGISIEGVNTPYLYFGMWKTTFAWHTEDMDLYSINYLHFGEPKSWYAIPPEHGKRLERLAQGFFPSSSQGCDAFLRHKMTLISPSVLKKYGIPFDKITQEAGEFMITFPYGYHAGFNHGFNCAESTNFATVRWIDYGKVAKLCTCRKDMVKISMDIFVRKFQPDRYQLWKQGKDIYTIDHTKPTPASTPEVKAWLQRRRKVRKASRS
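Material: GST-tagged GASC-1 (JMJD2C) catalytic fragment, aa 2-372. Input: enzyme final amount 10 nM. Medium: HEPES buffer, pH 7.5, plus ascorbate. Reagent: H3K9me3 peptide substrate, Fe(II), 2-oxoglutarate. Doses: single dose. Times: reaction 30 min RT, detection step 1 h RT. Measured by: LANCE TR-FRET. Evaluation: Fall in 671/618 emission ratio as inhibition.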
Pf Dd2 inh – P. falciparum Dd2 growth inhibitors, primary screen, SYBR Green fluorescence, single dose replicates; 72 h; hits give low values; activity change, % at 10 µM; 2.3% of 94,000 active; AID 1159554, 2015; in the data active = activity change below about -80%; inconclusive = no clear call, values can overlap the other calls
T cruzi growth-2 – T. cruzi intracellular proliferation inhibitors, confirmation, cell-based, NIH3T3 host, beta-gal parasite, luminescence, cherry-pick. shares compounds with T cruzi growth-1. T. cruzi beta-gal in NIH3T3, GalScreen luminescence, 90 h. inhibition, % at 8.35 µM. 72% of 5,600 active. AID 651739, 2012;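 active = mean replicate inhibition above about 95% and at least 55% of replicates individually reaching it, limit read from the data; inconclusive = only one of the two criteria is met; inactive = neither criterion is met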
T cruzi growth-3 – inhibitors of intracellular T. cruzi replication, confirmation, NIH3T3 host cells, beta-gal parasites, cherry-pick, set 2; shares compounds with T cruzi growth-1; T. cruzi beta-gal in NIH3T3, GalScreen luminescence, 90 h; inhibition, % at 2.09 µM; 21% of 5,600 active; AID 651740, 2012;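 active = mean inhibition above about 95%, with at least 55% of replicates also reaching it, limit read from the data; inconclusive = meets just one of the two conditions; inactive = meets neither condition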
3T3 cytotox – cytotoxicity in mouse NIH/3T3 fibroblasts, confirmation, cytotoxicity control for T. cruzi proliferation inhibitor project, cell-based, cherry-pick, single point; 14% of 5,600 active; shares compounds with T cruzi growth-1; AID 651742, 2012; NIH/3T3 viability, CellTiter-Glo ATP luminescence, 90 h; cytotoxicity (signal decrease), % at 8.35 µM;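 active = mean signal decrease across replicates above about 35% based on untreated-well scatter, with enough replicates individually passing, limit read from the data; inconclusive = no rule stated though some were filed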
NIH3T3 tox 2 – NIH/3T3 fibroblast cytotoxicity, confirmation, cytotoxicity control, cell-based, cherry-pick, single point, set 2 | shares compounds with T cruzi growth-1 | NIH/3T3 viability, CellTiter-Glo ATP luminescence, 90 h | inhibition, % at 24.9 µM | 56% of 5,600 active | AID 651744, 2012;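 active = mean loss of cell viability signal at or above a set limit, and enough replicates individually reaching it; inconclusive = meets only the mean limit or only the replicate share; inactive = meets neither condition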
Hits are given with their value; n = inactive; u = inconclusive; x = no result given.

SMILES | IDH1 R132H inh | T cruzi growth-1 | KDM4C inh | Pf Dd2 inh | T cruzi growth-2 | T cruzi growth-3 | 3T3 cytotox | NIH3T3 tox 2
O=[N+]([O-])c1ccc(N2CCN(S(=O)(=O)c3ccc(F)cc3)CC2)cc1NCc1cccnc1 | n | x | x | x | x | x | x | x
C[C@H](CO)N1C[C@H](C)[C@@H](CN(C)Cc2ccccc2)OCCCC[C@H](C)Oc2ccc(NC(=O)c3ccncc3)cc2C1=O | x | n | n | n | x | x | x | x
CC1(C)CC(=O)C2=C(C1)c1c(ccc3ncccc13)NC2C1CC=CCC1 (stereo not given) | n | x | x | x | x | x | x | x
COc1ccccc1C(=O)CC(=O)C(=O)Nc1sc2c(c1C#N)CCC2 | n | x | x | x | x | x | x | x
COc1cccc(NC(=O)N(C)C[C@@H]2Oc3ncc(C#Cc4ccc(F)cc4)cc3C(=O)N([C@@H](C)CO)C[C@H]2C)c1 | x | 113 | n | n | 112 | 111 | n | n
CNC[C@@H]1Oc2cc(C#Cc3ccc(OC)cc3)ccc2S(=O)(=O)N([C@H](C)CO)C[C@H]1C | n | 103 | n | n | 107 | n | n | 105
COc1ccccc1-c1ccc([C@@H]2[C@@H](C#N)N(C(=O)CN(C)C)[C@H]2CO)cc1 | x | n | n | n | x | x | x | x
Brc1ccc(CNc2nc3ccccc3n2CCN2CCOCC2)cc1 | n | x | x | x | x | x | x | x
C[C@H](CO)N1C[C@H](C)[C@@H](CN(C)C(=O)Cc2ccncc2)Oc2ncc(C#Cc3ccccc3F)cc2C1=O | x | u | n | n | 112 | n | n | u
O=C(N/N=C/c1ccc2ccccc2c1O)c1ccccn1 | n | x | x | x | x | x | x | x
COc1cccc(S(=O)(=O)N2CCCCN3[C@H](C2)[C@H](c2ccc(C4=CCCCC4)cc2)[C@@H]3CO)c1 | x | n | n | n | x | x | x | x
N#C[C@@H]1[C@H](c2ccc(C3=CCCC3)cc2)[C@H](CO)N1S(=O)(=O)c1cccc(F)c1 | x | n | n | n | x | x | x | x
COc1cccc(S(=O)(=O)N(C)C[C@@H]2Oc3cc(C#CCC(C)C)ccc3S(=O)(=O)N([C@H](C)CO)C[C@H]2C)c1 | n | n | n | u | x | x | x | x
C[C@@H]1CN([C@@H](C)CO)S(=O)(=O)c2ccc(-c3cccc(F)c3)cc2O[C@H]1CN(C)S(=O)(=O)c1ccc(F)cc1 | x | 112.7 | n | n | 100.6 | 107.9 | 48.8 | 47.8
Cc1noc(C)c1NC(=O)N(C)C[C@@H]1OCc2cn(nn2)CCCC(=O)N([C@H](C)CO)C[C@@H]1C | n | u | n | n | n | n | n | n
Cc1noc(C)c1S(=O)(=O)N(C)C[C@@H]1OCCCC[C@@H](C)Oc2ccc(NC(=O)Nc3ccc(C(F)(F)F)cc3)cc2C(=O)N([C@@H](C)CO)C[C@@H]1C | x | n | n | n | x | x | x | x
COc1ccc(-c2ccc([C@@H]3[C@@H](CO)N(C(=O)c4cccc(F)c4)[C@H]3C#N)cc2)cc1 | x | u | n | n | n | n | n | n
C[C@@H]1CN([C@H](C)CO)C(=O)c2cc(N(C)C)ccc2O[C@@H](C)CCCCO[C@@H]1CN(C)Cc1ccc2c(c1)OCO2 | x | 102 | n | n | n | n | n | n
COc1cc(Br)cc(/C=N/NC(=O)CCCCCC(=O)Nc2ccccc2O)c1O | n | x | x | x | x | x | x | x
C[C@H](CO)N1C[C@H](C)[C@@H](CN(C)Cc2ccc3c(c2)OCO3)Oc2ncc(/C=C/c3ccccc3)cc2C1=O | n | n | n | n | x | x | x | x
C[C@@H]1CN([C@@H](C)CO)C(=O)c2cccc(NS(=O)(=O)c3ccc(Cl)cc3)c2O[C@@H]1CN(C)Cc1ccc(Oc2ccccc2)cc1 | n | n | n | n | x | x | x | x
CCOC(=O)CNC(=O)c1cc2nc(-c3ccc(Cl)s3)cc(C(F)(F)F)n2n1 | n | x | x | x | x | x | x | x
COc1ccc(C#Cc2ccc([C@@H]3[C@H](CO)N4CCCCN(Cc5ccncc5)C[C@@H]34)cc2)cc1 | x | n | n | n | x | x | x | x

Screening results: PubChem, Broad Institute
